Measurements published in ChEMBL document CHEMBL1127564, “Studies on neurokinin antagonists. 4. Synthesis and structure-activity relationships of novel dipeptide substance P antagonists: N2-[(4R)-4-hydroxy-1-[(1-methyl-1H-indol-3-yl)carbonyl]-L-prolyl]-N- methyl-N-(phenylmethyl)-3-(2-naphthyl)-L-alaninamide and its related compounds” (J Med Chem, 1994).

Tests used:
Substance-P receptor = Substance-P receptor (Cavia porcellus, UniProt P30547); assay: In vitro binding affinity against substance P receptor using [3H]SP as radioligand in guinea pig lung membrane; assay type: cell membranes
Chain of Substance-P receptor (P30547 whole entry): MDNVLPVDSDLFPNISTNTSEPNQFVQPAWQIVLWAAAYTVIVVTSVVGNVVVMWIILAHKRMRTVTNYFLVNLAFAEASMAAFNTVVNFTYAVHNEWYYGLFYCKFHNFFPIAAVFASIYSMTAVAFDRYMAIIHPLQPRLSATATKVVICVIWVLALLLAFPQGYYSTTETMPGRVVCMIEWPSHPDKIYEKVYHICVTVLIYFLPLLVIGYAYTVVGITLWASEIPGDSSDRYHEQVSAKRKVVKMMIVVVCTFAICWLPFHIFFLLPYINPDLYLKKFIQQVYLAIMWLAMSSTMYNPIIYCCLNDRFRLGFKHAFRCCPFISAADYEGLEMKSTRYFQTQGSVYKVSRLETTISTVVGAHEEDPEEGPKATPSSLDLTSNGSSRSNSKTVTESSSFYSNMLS
Summary of the method: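 Guinea pig lung membranes incubated with 1 nM [3H]SP, with or without test compound, 0.5 h at 4 °C in 50 mM Tris-HCl pH 7.5, 5 mM MnCl2, 0.02% BSA, chymostatin, leupeptin, bacitracin. Filtered on glass-fibre filters, radioactivity counted by scintillation. Specific binding defined as that displaced by 5 μM unlabeled SP. IC50 estimated from the displacement curve. Duplicate assays, usually a single experiment.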

Cavia porcellus [1] = assay: In vivo inhibitory activity against airway edema induced by Substance P at a dose 10 mg/kg administered orally; assay type: functional; conditions: route oral
Summary of the method: (§1)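 Male Hartley guinea pigs dosed orally with drug in DMSO solution, or with vehicle, 30 min before intravenous SP (1.3 μg/kg) given with Evans Blue (20 mg/kg) and heparin (200 IU/kg). Trachea and main bronchi removed 10 min after challenge; dye extracted and read at 620 nm. Percent inhibition of edema reported, two animals per experiment.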

Cavia porcellus [2] = assay: In vivo inhibitory activity against airway edema induced by Substance P at a dose 100 mg/kg administered orally; assay type: functional; conditions: route oral; summary of the method: as §1

| IC50 (Substance-P receptor; read-out: IC50) | IC50 (Substance-P receptor) | SMILES | inhibition in vivo at 10 mg/kg (Cavia porcellus [1]) | inhibition in vivo at 100 mg/kg (Cavia porcellus [2]) |
| --- | --- | --- | --- | --- |
| 15.9 nM |  | CC(C)n1cc(C(=O)N2C[C@H](O)CC2C(=O)N[C@H](Cc2ccccc2)C(=O)N(C)Cc2ccccc2)c2ccccc21 (stereo not given in full) | 48% |  |
| 19.9 nM |  | CN(Cc1ccccc1)C(=O)[C@@H](Cc1ccccc1)NC(=O)C1C[C@@H](O)CN1C(=O)c1cc2ccccc2s1 (stereo not given in full) | 37% |  |
| 7 nM |  | CN(Cc1ccccc1)C(=O)[C@@H](Cc1ccc([N+](=O)[O-])cc1)NC(=O)C1C[C@@H](O)CN1C(=O)c1cn(C)c2ccccc12 (stereo not given in full) | 19% | 39% |
| 49.7 nM |  | CN(Cc1ccccc1)C(=O)[C@@H](Cc1ccccc1)NC(=O)C1C[C@@H](O)CN1C(=O)c1cn(CC(=O)O)c2ccccc12 (stereo not given in full) |  |  |
| 3.5 nM |  | CN(Cc1ccccc1)C(=O)[C@@H](Cc1cn(C=O)c2ccccc12)NC(=O)C1C[C@@H](O)CN1C(=O)c1cn(C)c2ccccc12 (stereo not given in full) |  | 21% |
| 10.3 nM |  | CN(Cc1ccccc1)C(=O)[C@@H](Cc1csc2ccccc12)NC(=O)C1C[C@@H](O)CN1C(=O)c1cn(C)c2ccccc12 (stereo not given in full) | 34% | 99% |
| 14 nM |  | CN(Cc1ccccc1)C(=O)[C@@H](Cc1ccccc1F)NC(=O)C1C[C@@H](O)CN1C(=O)c1cn(C)c2ccccc12 (stereo not given in full) |  | 35% |
| 8 nM |  | CN(Cc1ccccc1)C(=O)[C@@H](Cc1ccccc1)NC(=O)C1CCN1C(=O)c1c[nH]c2ccccc12 (stereo not given in full) |  |  |
| 9 nM |  | CN(Cc1ccccc1)C(=O)[C@@H](Cc1ccccc1)NC(=O)C1C[C@@H](O)CN1C(=O)/C=C/c1ccccc1 (stereo not given in full) | 47% |  |
| 27.3 nM |  | CN(Cc1ccccc1)C(=O)[C@@H](Cc1ccc2cc(Cl)ccc2c1)NC(=O)C1C[C@@H](O)CN1C(=O)c1cn(C)c2ccccc12 (stereo not given in full) |  |  |
|  |  | CN(Cc1ccccc1)C(=O)[C@@H](Cc1ccccc1)NC(=O)C1C[C@@H](O)CN1C(=O)c1cn(C)c2ccccc12 (stereo not given in full) | 51% | 75% |
|  | Not Active | CN(Cc1ccccc1)C(=O)[C@@H](Cc1ccccc1)NC(=O)[C@H]1CCCN1C(=O)c1c[nH]c2ccccc12 |  |  |
|  | 23 nM | Cc1ccc2cc(C[C@@H](NC(=O)C3C[C@@H](O)CN3C(=O)c3cn(C)c4ccccc34)C(=O)N(C)Cc3ccccc3)ccc2c1 (stereo not given in full) |  | 28% |
| 1.7 nM |  | CN(Cc1ccccc1)C(=O)[C@@H](Cc1ccc2ccccc2c1)NC(=O)C1C[C@@H](O)CN1C(=O)c1cn(C)c2ccccc12 (stereo not given in full) | 86% | 94% |
| 11.6 nM |  | CN(Cc1ccccc1)C(=O)[C@@H](Cc1ccc2c(c1)CCCC2)NC(=O)C1C[C@@H](O)CN1C(=O)c1cn(C)c2ccccc12 (stereo not given in full) | 69% | 87% |
| 7.6 nM |  | COc1ccc(C[C@@H](NC(=O)C2C[C@@H](O)CN2C(=O)c2cn(C)c3ccccc23)C(=O)N(C)Cc2ccccc2)cc1 (stereo not given in full) | 29% | 91% |
| 1.7 nM |  | CN(Cc1ccccc1)C(=O)[C@@H](Cc1c[nH]c2ccccc12)NC(=O)C1C[C@@H](O)CN1C(=O)c1cn(C)c2ccccc12 (stereo not given in full) |  | 7% |
| 1.1 nM |  | CN(Cc1ccccc1)C(=O)[C@@H](Cc1ccc2c(c1)OCCO2)NC(=O)C1C[C@@H](O)CN1C(=O)c1cn(C)c2ccccc12 (stereo not given in full) |  | 1% |
| 25.3 nM |  | CN(Cc1ccccc1)C(=O)[C@@H](Cc1ccc(NS(C)(=O)=O)cc1)NC(=O)C1C[C@@H](O)CN1C(=O)c1cn(C)c2ccccc12 (stereo not given in full) |  | 0% |

| IC50 (Substance-P receptor; read-out: IC50) | IC50 (Substance-P receptor) | SMILES | inhibition in vivo at 10 mg/kg (Cavia porcellus [1]) | inhibition in vivo at 100 mg/kg (Cavia porcellus [2]) |
| --- | --- | --- | --- | --- |
|  | 4.3 nM | CN(Cc1ccccc1)C(=O)[C@@H](Cc1ccc(F)cc1)NC(=O)C1C[C@@H](O)CN1C(=O)c1cn(C)c2ccccc12 (stereo not given in full) | 30% | 96% |
|  | 9.2 nM | CN(Cc1ccccc1)C(=O)[C@@H](Cc1cccc(F)c1)NC(=O)C1C[C@@H](O)CN1C(=O)c1cn(C)c2ccccc12 (stereo not given in full) |  | 85% |
|  | 3.5 nM | CN(Cc1ccccc1)C(=O)[C@@H](Cc1cccc(C(F)(F)F)c1)NC(=O)C1C[C@@H](O)CN1C(=O)c1cn(C)c2ccccc12 (stereo not given in full) |  | 66% |
|  | 4.9 nM | CN(Cc1ccccc1)C(=O)[C@@H](Cc1ccc(C(F)(F)F)cc1)NC(=O)C1C[C@@H](O)CN1C(=O)c1cn(C)c2ccccc12 (stereo not given in full) | 83% | 94% |
|  | 1.8 nM | CN(Cc1ccccc1)C(=O)[C@@H](Cc1ccc(O)cc1)NC(=O)C1C[C@@H](O)CN1C(=O)c1cn(C)c2ccccc12 (stereo not given in full) |  | 11% |
| 3.5 nM |  | CN(C)CCn1cc(C(=O)N2C[C@H](O)CC2C(=O)N[C@H](Cc2ccccc2)C(=O)N(C)Cc2ccccc2)c2ccccc21 (stereo not given in full) | 2% |  |
| 14 nM |  | CN(Cc1ccccc1)C(=O)[C@@H](Cc1ccccc1)NC(=O)C(CCCCN)NC(=O)c1c[nH]c2ccccc12 (stereo not given in full) |  |  |
| 5.4 nM |  | CN(Cc1ccccc1)C(=O)[C@@H](Cc1ccc(N)cc1)NC(=O)C1C[C@@H](O)CN1C(=O)c1cn(C)c2ccccc12 (stereo not given in full) |  | 0% |
| 14 nM |  | CN(Cc1ccccc1)C(=O)[C@@H](Cc1ccccc1)NC(=O)C1C[C@@H](O)CN1C(=O)CCc1ccccc1 (stereo not given in full) | 4% |  |
| 289 nM |  | CN(Cc1ccccc1)C(=O)[C@@H](Cc1ccccc1)NC(=O)C1CCC(O)CN1C(=O)c1c[nH]c2ccccc12 (stereo not given in full) |  |  |
|  | Not Active | CN(Cc1ccccc1)C(=O)[C@@H](Cc1ccccc1)NC(=O)C(CC(=O)O)NC(=O)c1c[nH]c2ccccc12 (stereo not given in full) |  |  |
| 9 nM |  | CN(Cc1ccccc1)C(=O)[C@@H](Cc1ccccc1)NC(=O)C(CC(N)=O)NC(=O)c1c[nH]c2ccccc12 (stereo not given in full) |  |  |
| 11 nM |  | CN(Cc1ccccc1)C(=O)[C@@H](Cc1ccccc1)NC(=O)C(CO)NC(=O)c1c[nH]c2ccccc12 (stereo not given in full) |  |  |
| 5 nM |  | CN(Cc1ccccc1)C(=O)[C@@H](Cc1ccccc1)NC(=O)C1C[C@@H](O)CN1C(=O)c1[nH]nc2ccccc12 (stereo not given in full) | 0% |  |
|  | 32 nM | CN(Cc1ccccc1)C(=O)[C@@H](Cc1ccccc1)NC(=O)C1C[C@@H](O)CN1C(=O)CCCc1ccccc1 (stereo not given in full) |  |  |
| 139 nM |  | CN(Cc1ccccc1)C(=O)[C@@H](Cc1ccccc1)NC(=O)C1C[C@@H](O)CN1C(=O)Cc1ccccc1 (stereo not given in full) |  |  |
| 5.4 nM |  | CN(Cc1ccccc1)C(=O)[C@@H](Cc1ccccc1)NC(=O)C1CCCN1C(=O)c1c[nH]c2ccccc12 (stereo not given in full) |  |  |
| 4.6 nM |  | CN(Cc1ccccc1)C(=O)C(Cc1ccccc1)NC(=O)C1C[C@H](O)CN1C(=O)c1c[nH]c2ccccc12 (single isomer, unassigned) |  |  |
| 7.4 nM |  | CN(Cc1ccccc1)C(=O)C(Cc1ccccc1)NC(=O)C1C[C@@H](O)CN1C(=O)c1c[nH]c2ccccc12 (single isomer, unassigned) |  | 8% |
